Converted amounts (≈) assume the structure as drawn.
What was measured:
Rattus norvegicus [1] = species: Rattus norvegicus; test: Fluid concentration in lung tissue was determined in rats at 2 h; assay type: functional
Outline: (§1)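 Rats dosed by gavage at 20 mg/kg; lung, liver, kidney, urine and serum sampled at 0.5, 1, 2, 4 and 6 h after dosing. Antibiotic measured by microbiological assay with Micrococcus luteus seeded in Antibiotic Medium 1. Zone sizes were read against the standard curve for the same compound. Each value is the average of three rats per time point.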

Staphylococcus aureus [2] = test: Effective dose against mice infected with Staphylococcus aureus after peroral administration (in vivo); assay type: functional; details: in Mus musculus, po
Rattus norvegicus [3] = species: Rattus norvegicus; test: Fluid concentration in lung tissue was determined in rats at 1 h; assay type: functional; outline: as §1
Rattus norvegicus [4] = species: Rattus norvegicus; test: Fluid concentration in kidney tissue was determined in rats at 4 h; assay type: functional
Outline: (§2)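 Rats were gavaged at 20 mg/kg and tissues sampled 0.5–6 h after dosing. Drug was assayed microbiologically with Micrococcus luteus seeded in Antibiotic Media 1. Zone sizes were read against each compound's own standard curve. Values are the mean of three rats per time point, in μg/g.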

Mus musculus [5] = test: Plasma concentration in mice was determined by subcutaneous administration, 20 mg/kg at 1 hr; assay type: functional, organism-based; design: dose 20 mg/kg
Outline: (§3)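 Mice given 20 mg/kg orally or subcutaneously; peripheral plasma sampled at 5, 20 and 40 min and at 1, 2 and 4 h after dosing. Microbiological assay used Micrococcus luteus seeded in Antibiotic Medium 1, with zone sizes converted by the compound's own standard curve. Each value is the average of five mice per time point.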

Rattus norvegicus [6] = species: Rattus norvegicus; test: Fluid concentration in liver tissue was determined in rats at 1 h; assay type: functional; outline: as §1
Mus musculus [7] = test: ED50 value was measured by po administration against staphylococcus aureus infection in mice (in vivo, in experiment 1); assay type: functional
Outline: (§4)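 Infected mice were dosed orally or subcutaneously at 1 and 5 h postinfection, 0.25 mL of antibiotic solution in 10% aqueous ethanol per dose. Tartaric acid was added where needed for solubility. Several dose concentrations were tested to give the ED50.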

Mus musculus [8] = test: Plasma concentration in mice was determined by subcutaneous administration, 20 mg/kg at 5 min; assay type: functional, organism-based; design: dose 20 mg/kg; outline: as §3
Mus musculus [9] = test: ED50 value was measured by po administration against streptococcus pneumoniae infection in mice (in vivo, in experiment 3); assay type: functional
Mus musculus [10] = test: ED50 value was measured by po administration against streptococcus pyogenes infection in mice (in vivo, in experiment 1); assay type: functional; outline: as §4
Rattus norvegicus [11] = species: Rattus norvegicus
Mus musculus [12] = test: ED50 value was measured by sc administration against streptococcus pneumoniae infection in mice (in vivo, in experiment 3); assay type: functional
Mus musculus [13] = test: Plasma concentration in mice was determined by subcutaneous administration, 20 mg/kg at 2 hr; assay type: functional, organism-based; design: dose 20 mg/kg; outline: as §3
Rattus norvegicus [14] = species: Rattus norvegicus; test: Fluid concentration in lung tissue was determined in rats at 0.5 h; assay type: functional; outline: as §1
Haemophilus influenzae = test: MIC value was measured against haemophilus influenzae CL; assay type: functional
Mus musculus [15] = test: Plasma concentration in mice was determined by subcutaneous administration, 20 mg/kg at 4 hr; assay type: functional, organism-based; design: dose 20 mg/kg; outline: as §3
Mus musculus [16] = test: ED50 value was measured by sc administration against streptococcus pneumoniae infection in mice (in vivo, in experiment 1); assay type: functional; outline: as §4
Rattus norvegicus [17] = species: Rattus norvegicus; test: Fluid concentration in kidney tissue was determined in rats at 0.5 h; assay type: functional; outline: as §2
Mus musculus [18] = test: Plasma concentration in mice was determined by oral administration, 20 mg/kg at 5 min; assay type: functional, organism-based; design: dose 20 mg/kg; outline: as §3
Rattus norvegicus [19] = species: Rattus norvegicus; remark: listed apart in the source
Mus musculus [20] = test: ED50 value was measured by po administration against streptococcus pyogenes infection in mice (in vivo, in experiment 3); assay type: functional
Mus musculus [21] = test: Plasma concentration in mice was determined by subcutaneous administration, 20 mg/kg at 40 min; assay type: functional, organism-based; design: dose 20 mg/kg; outline: as §3
Mus musculus [22] = test: ED50 value was measured by sc administration against staphylococcus aureus infection in mice (in vivo, in experiment 1); assay type: functional; outline: as §4
Rattus norvegicus [23] = species: Rattus norvegicus; remark: listed apart in the source
Rattus norvegicus [24] = test: Plasma concentration in rats was determined by subcutaneous administration, 20 mg/kg at 8 h; assay type: functional, organism-based; design: dose 20 mg/kg
Outline: (§5)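 Peripheral plasma antibiotic levels in rats given 20 mg/kg orally or subcutaneously. Plasma was sampled at timed points after dosing. Levels were measured by microbiological agar assay with Micrococcus luteus seeded in Antibiotic Media 1, reading zone sizes, and were calculated from a standard curve for the appropriate compound. Each value is the average of three rats per time point, in μg/mL.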

Rattus norvegicus [25] = species: Rattus norvegicus; remark: listed apart in the source
Staphylococcus aureus [26] = test: MIC value measured against staphylococcus aureus X1; assay type: functional
Streptococcus pneumoniae [27] = test: Effective dose against mice infected with streptococcus pneumoniae after peroral administration (in vivo); assay type: functional; details: in Mus musculus, po
Streptococcus pyogenes [28] = test: MIC value measured against streptococcus pyogenes C203; assay type: functional
Streptococcus pyogenes [29] = test: Effective dose against mice infected with streptococcus pyogenes after peroral administration (in vivo); assay type: functional; details: in Mus musculus, po
Rattus norvegicus [30] = species: Rattus norvegicus; test: Fluid concentration in liver tissue was determined in rats at 0.5 h; assay type: functional; outline: as §2
Streptococcus pneumoniae [31] = test: MIC value measured against streptococcus pneumoniae Park1; assay type: functional
Mus musculus [32] = test: ED50 value was measured by sc administration against staphylococcus aureus infection in mice (in vivo, in experiment 3); assay type: functional
Rattus norvegicus [33] = species: Rattus norvegicus; test: Fluid concentration in lung tissue was determined in rats at 6 h; assay type: functional; outline: as §1
Mus musculus [34] = test: ED50 value was measured by sc administration against streptococcus pyogenes infection in mice (in vivo, in experiment 1); assay type: functional; outline: as §4
Mus musculus [35] = test: ED50 value was measured by po administration against staphylococcus aureus infection in mice (in vivo, in experiment 3); assay type: functional
Rattus norvegicus [36] = species: Rattus norvegicus; test: Fluid concentration in lung tissue was determined in rats at 4 h; assay type: functional; outline: as §1
Mus musculus [37] = test: Plasma concentration in mice was determined by subcutaneous administration, 20 mg/kg at 20 min; assay type: functional, organism-based; design: dose 20 mg/kg; outline: as §3
[38] = tested on: Staphylococcus epidermidis; test: microbe, parasite or virus in culture; assay type: functional
Rattus norvegicus [39] = test: Plasma concentration in rats was determined by oral administration, 20 mg/kg at 40 min; assay type: functional, organism-based; design: dose 20 mg/kg; outline: as §5
Rattus norvegicus [40] = test: Plasma concentration in rats was determined by subcutaneous administration, 20 mg/kg at 20 min; assay type: functional, organism-based; design: dose 20 mg/kg; outline: as §5
Mus musculus [41] = test: ED50 value was measured by po administration against streptococcus pneumoniae infection in mice (in vivo, in experiment 1); assay type: functional; outline: as §4

In the case of CCCN[C@@H]1[C@H](C)[C@@H](O)[C@](C)(O)[C@@H](CC)OC(=O)[C@H](C)[C@@H](OC2CC(C)(OC)C(O)C(C)O2)[C@H](C)[C@@H](OC2OC(C)CC(N(C)C)C2O)[C@](C)(O)C[C@H]1C (some centres not stated), the Activity (Rattus norvegicus [1]) is reported as 4.9 µg/mL, the ED50 (Staphylococcus aureus [2]) is reported as 12 mg/kg and the Activity (Rattus norvegicus [3]) is reported as 2.25 µg/mL. For the same molecule, the Activity (Rattus norvegicus [4]) was 4.28 µg/mL, the Plasma concentration (Mus musculus [5]) was 0.39 µg/mL and the Activity (Rattus norvegicus [6]) was 0.17 µg/mL. It also gave an ED50 (Mus musculus [7]) of 19 mg/kg, a Plasma concentration (Mus musculus [8]) of 1.58 µg/mL and an ED50 (Mus musculus [9]) of 6 mg/kg. It also gave an ED50 (Mus musculus [10]) of 9 mg/kg, a Plasma concentration (Rattus norvegicus [11]) of 0.08 µg/mL and an ED50 (Mus musculus [12]) of 1.8 mg/kg. It also gave a Plasma concentration (Mus musculus [13]) of 0.11 µg/mL, an Activity (Rattus norvegicus [14]) of 0.31 µg/mL and an MIC (Haemophilus influenzae) of 0.5 µg/mL (≈ 0.643 µM). It also gave a Plasma concentration (Mus musculus [15]) of 0.06 µg/mL, an ED50 (Mus musculus [16]) of 1.6 mg/kg and an Activity (Rattus norvegicus [17]) of 0.1 µg/mL. It also gave a Plasma concentration (Mus musculus [18]) of 0 µg/mL, a Plasma concentration (Rattus norvegicus [19]) of 0.08 µg/mL and an ED50 (Mus musculus [20]) of 6 mg/kg. It also gave a Plasma concentration (Mus musculus [21]) of 0.47 µg/mL, an ED50 (Mus musculus [22]) of 4.7 mg/kg and a Plasma concentration (Rattus norvegicus [23]) of 0.04 µg/mL. For the same molecule, the Plasma concentration (Rattus norvegicus [24]) was 0.24 µg/mL, the Plasma concentration (Rattus norvegicus [25]) was 0.06 µg/mL and the MIC (Staphylococcus aureus [26]) was 0.25 µg/mL (≈ 0.322 µM). The ED50 (Streptococcus pneumoniae [27]) was 7 mg/kg, the MIC (Streptococcus pyogenes [28]) was 0.03 µg/mL (≈ 0.0386 µM) and the ED50 (Streptococcus pyogenes [29]) was 3 mg/kg. The Activity (Rattus norvegicus [30]) was 0.08 µg/mL, the MIC (Streptococcus pneumoniae [31]) was 0.015 µg/mL (≈ 0.0193 µM) and the ED50 (Mus musculus [32]) was 6.1 mg/kg. For the same molecule, the Activity (Rattus norvegicus [33]) was 5.08 µg/mL, the ED50 (Mus musculus [34]) was 1.7 mg/kg and the ED50 (Mus musculus [35]) was 13 mg/kg. For the same molecule, the Activity (Rattus norvegicus [36]) was 5.46 µg/mL, the Plasma concentration (Mus musculus [37]) was 0.75 µg/mL and the MIC [38] was 0.12 µg/mL (≈ 0.154 µM). It also gave a Plasma concentration (Rattus norvegicus [39]) of 0.01 µg/mL, a Plasma concentration (Rattus norvegicus [40]) of 0.07 µg/mL and an ED50 (Mus musculus [41]) of 14 mg/kg.

From ChEMBL document CHEMBL1125014, “Synthesis and structure-activity relationships of new 9-N-alkyl derivatives of 9(S)-erythromycylamine” (1990)
